The record followed here is ChEMBL document CHEMBL3414536 (Eur J Med Chem, 2015).

In data set [1] the test system is Hs 683. The data set is described as follows: Cytostatic activity against human Hs683 cells after 72 hrs by videomicroscopy. It counts as functional, cell-based. The note with it: Hs 683, 72 h.
A short description of data set [2]: Aqueous solubility of the compound. The note with it: buffer. It counts as physicochemical. The procedure, abridged: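 Solubility measured at pH 7.4, room temperature, by a previously described protocol; reported in µg/ml.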
A short description of data set [3]: Cytotoxicity against human Hs683 cells by MTT assay. It counts as functional, cell-based. Particulars: Hs 683. The method, boiled down:
(§1)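 Human cancer cell lines were cultured for three days with or without compound at 10 nM to 100 µM and read by MTT colorimetric assay. IC50 is the concentration reducing global growth by 50% relative to untreated controls.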

Data set [4] has as its system SK-MEL-28. The data set can be described thus: Cytotoxicity against human SK-MEL-28 cells by MTT assay. It counts as functional, cell-based. The procedure, abridged: as §1
In general terms: Tetrazolium dyes change colour on reduction, which living cells bring about.

Data set [5] deals with A549. The data set is described as follows: Cytotoxicity against human A549 cells by MTT assay. It counts as functional, cell-based. The procedure, abridged: as §1
Data set [6] can be described thus: Cytotoxicity against human U373 cells by MTT assay. It counts as functional, cell-based, U-373MG ATCC. The note with it: U373 MG. The method, boiled down: as §1
Data set [7] relates to T98G. The data set is described as follows: Cytotoxicity against human T98G cells by MTT assay. It counts as functional, cell-based. The procedure, abridged: as §1
Data set [8] can be described thus: Cytostatic activity against human U373 cells after 72 hrs by videomicroscopy. It counts as functional, cell-based, U-373MG ATCC. The note with it: U373 MG.
Data set [9] concerns SK-MEL-28. The data set is described as follows: Cytostatic activity against human SK-MEL-28 cells after 72 hrs by videomicroscopy. It counts as functional, cell-based. Particulars: SK-MEL-28, 72 h.

SMILES strings stand for the structures.

In the case of `Cc1c2c(cc[n+]1CCC(C)C)c1ccc(OCc3ccccc3)cc1n2Cc1ccccc1`, half-maximal inhibition in data set [1] (IC50) required 400 nM.
For the compound `Cc1c2c(cc[n+]1Cc1ccc(F)cc1)c1ccc(OCc3cccc(F)c3)cc1n2Cc1cccc(F)c1.[Br-]`, in data set [2], the solubility (in general, the dissolved amount per volume that the medium holds) was 2.4 µg/mL.
Turning to `Cc1c2c(cc[n+]1Cc1ccccc1)c1ccc(OCC3CCCCC3)cc1n2CC1CCCCC1.[Br-]`, the solubility in data set [2] (read-out: solubility) was below 1.7 µg/mL. Half-maximal inhibition in data set [1] (IC50) required 400 nM.
Consider `Cc1c2c(cc[n+]1Cc1ccccc1F)c1ccc(OCC3CCCCC3)cc1n2CC1CCCCC1`, for which half-maximal inhibition in data set [1] (IC50) was put at 300 nM.
Same read-out and setting: the same measure for `Cc1c2c(cc[n+]1CCC(C)C)c1ccc(OCCC(C)C)cc1n2CCC(C)C`: 300 nM.
Regarding `CCCn1c2cc(OCc3ccccc3)ccc2c2cc[n+](Cc3ccccc3F)c(C)c21`, the concentration for half-maximal inhibition (IC50) (usually the concentration that inhibits the measured activity by half) in data set [1] was 500 nM.
Same read-out and setting: the same measure for `Cc1c2c(cc[n+]1Cc1ccccc1)c1ccc(OCCC(C)C)cc1n2CCC(C)C`: 3100 nM; for `Cc1nccc2c3ccc(OCc4cccc(F)c4)cc3n(Cc3cccc(F)c3)c12`: 17000 nM.
In the case of `Cc1c2c(cc[n+]1Cc1ccccc1)c1ccc(OCc3ccccc3)cc1n2Cc1ccccc1.[Br-]`, the solubility in data set [2] (read-out: solubility) amounted to 72.5 µg/mL.
`Cc1c2c(cc[n+]1Cc1ccccc1F)c1ccc(OCc3ccccc3)cc1n2Cc1ccccc1` returned an IC50 in [1] of 400 nM.
For the compound `Cc1c2c(cc[n+]1CCC(C)C)c1ccc(OCCC(C)C)cc1n2CCc1nnn[nH]1`, the concentration for half-maximal inhibition (IC50) in data set [3], in data set [4] and in data set [5] was above 100000 nM throughout.
`Cc1c2c(cc[n+]1CCC(C)C)c1ccc(OCCO)cc1n2CCO.[Br-]`: the IC50 in data set [3], in data set [4], in data set [5] and in data set [6] was above 100000 nM throughout. Further, the solubility in data set [2] (read-out: solubility) is above 219 µg/mL.
With `Cc1c2c(cc[n+]1CCO)c1ccc(OCCO)cc1n2CCO.[Br-]`, the IC50 was above 100000 nM in [3], 51000 nM in data set [4], 51000 nM in data set [5] and above 100000 nM in data set [6]. Further, the solubility in [2] (read-out: solubility) was above 206 µg/mL.
Take `CCCOc1ccc2c3cc[n+](CC)c(C)c3n(CCC)c2c1.[Br-]`: the concentration for half-maximal inhibition (IC50) in data set [3] is 2000 nM; in data set [4], 8000 nM; in data set [7] it was 22000 nM; in data set [5] it was 700 nM; in data set [6], 35000 nM. In data set [2] (read-out: solubility), the solubility is 174 µg/mL.
As for `CCCOc1ccc2c3cc[n+](CCC(C)C)c(C)c3n(CCC)c2c1.[Br-]`, the IC50 in data set [3] came to 1000 nM; in data set [4] it was 3000 nM; in data set [7], 4000 nM; in [5], 2000 nM; in data set [6], 22000 nM. For the same compound, in data set [2] (read-out: solubility), the solubility amounted to 196 µg/mL.
Turning to `CCCn1c2cc(OCc3ccccc3)ccc2c2cc[n+](CC)c(C)c21.[Br-]`, the IC50 in [3] is 3000 nM; in [4], 4000 nM; in data set [7], 11000 nM; in data set [5], 2000 nM; in [6], 22000 nM. Further, the solubility in data set [2] (read-out: solubility) turned out to be 207 µg/mL.
For the compound `CCCn1c2cc(OCc3ccccc3)ccc2c2cc[n+](CCC(C)C)c(C)c21.[Br-]`, the IC50 in data set [3] turned out to be 300 nM; in [4] it was 1000 nM; in data set [7], 1500 nM; in data set [8], 1000 nM; in data set [5] it was 300 nM; in data set [9] it was 1000 nM. For the same compound, the IC50 in [6] is 2000 nM; in data set [1], 1000 nM. The solubility in data set [2] (read-out: solubility) worked out at 164 µg/mL.
Consider `CCCn1c2cc(OCc3ccccc3)ccc2c2cc[n+](CC(C)C)c(C)c21.[Br-]`, for which the IC50 in data set [3] came out at 400 nM; in data set [4] it was 600 nM; in [7], 3800 nM; in data set [5], 800 nM; in data set [6], 1000 nM. Also, the solubility in [2] (read-out: solubility) came to 207 µg/mL.
With `CCCn1c2cc(OCCC(C)C)ccc2c2cc[n+](CC)c(C)c21.[Br-]`, the IC50 in data set [3] was 90 nM; in data set [4], 1000 nM; in data set [7], 900 nM; in [8], 1000 nM; in [5], 200 nM; in data set [9] it was 1000 nM. For the same compound, the values for the IC50 in data set [6] and in data set [1] were 600 nM and 1000 nM, respectively. Further, the solubility in [2] (read-out: solubility) was 186 µg/mL.
In the case of `CCCn1c2cc(OCCC(C)C)ccc2c2cc[n+](CCC)c(C)c21.[Br-]`, the 50% inhibitory concentration (IC50) stood at 40 nM in data set [3]; 900 nM in [4]; 1200 nM in data set [7]; 300 nM in data set [5]; 600 nM in data set [6]. Moreover, in [2] (read-out: solubility), the solubility is 185 µg/mL.
For the compound `Cc1c2c(cc[n+]1CC(=O)c1ccccc1)c1ccc(OCc3ccccc3)cc1n2Cc1ccccc1`, the half-maximal inhibitory concentration (IC50) in [1] was 26000 nM.
